Source: PubChem BioAssay
Shown are actives, neighbours in structure and some others; about 3.8% of the full set was active somewhere.
ARNT-TACC3 inh = disruptors of human ARNT/TACC3 interaction | Q9Y6A5 | AlphaScreen His-ARNT PAS-B/GST-TACC3 binding, luminescence; TACC3 fragment carries E629A point mutation | inhibition, % at 9.99 µM | actives 0.66% (n = 390,000) | AID 623870;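 active means mean inhibition of replicates at least 50% and at least half of replicates each reaching 50%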;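 further: 0% = complete ARNT plus TACC3 wells and 100% = ARNT alone without TACC3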
Xi reactivation = X-chromosome reactivation activator. XiGFP mouse fibroblasts, % GFP-positive cells imaging, 3 d; cells co-treated with 5-aza-dC sensitizer; scaled so ellipticine positive control = 100%. activation, % at 7.58 µM. actives 0.055% (n = 360,000);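 active means mean normalized replicate activation at least 10% and every replicate at or above 10%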;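 further: 0% = median of on-plate neutral control wells and 100% = ellipticine 6 µM median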
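Assay system: SV40-immortalized XiGFP fibroblast cells, line 68-5-11; buffer or medium: DMEM plus 5-aza-dC sensitizer; compound: one concentration, pinned; timing: compounds 3 days, fix/stain 15 min at room temperature; benchmarks: positive control ellipticine, 6 µM final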
DENV2 CPE = DENV2-induced cell death inhibition | AID 651640 | actives 1.7% (n = 350,000) | DENV2-infected cells, cytopathic effect rescue, plate reader | CPE inhibition, % at 9.99 µM; in the data active means CPE inhibition above about 20%, passing the limit was not always enough; tested in BHK-21 cells;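 further: 0% = median of neutral control wells and 100% = median of positive control wells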
SIRT5 inh = blocks human SIRT5 desuccinylation of peptide. Purified SirT5, succinyl-peptide AMC, trypsin-coupled fluorescence. actives 1.1% (n = 330,000). inhibition, % at 15 µM; in the data active means inhibition above about 15%
Target sequence (Q9NXA8 whole entry, looked up): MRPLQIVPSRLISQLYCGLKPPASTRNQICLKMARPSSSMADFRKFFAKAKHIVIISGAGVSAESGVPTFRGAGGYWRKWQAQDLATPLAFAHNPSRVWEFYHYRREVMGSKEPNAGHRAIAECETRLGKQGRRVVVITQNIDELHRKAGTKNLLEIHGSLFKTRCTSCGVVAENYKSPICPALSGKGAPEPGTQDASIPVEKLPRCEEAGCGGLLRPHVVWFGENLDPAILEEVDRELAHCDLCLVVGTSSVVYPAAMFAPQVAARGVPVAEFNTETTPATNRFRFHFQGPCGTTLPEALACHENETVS
FN deposit inh = fibronectin deposition inhibition. AH1F fibroblasts, Alexa488-fibronectin deposition fluorescence, overnight. actives 0.086% (n = 350,000). inhibition, % at 12.6 µM;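 active means mean inhibition across replicates of 30% or more, regardless of how many single replicates reach that level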;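 further: positive control wells lacked labelled fibronectin entirely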
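Test system: AH1F fibroblast monolayer depositing Alexa488-labelled fibronectin into matrix. Input: 10000 cells per well. Technique: fluorescence, ex 485 nm, em 525 nm. Buffer or medium: DMEM plus 2% serum, read in PBS. Timing: 1 h cell adhesion before compound, then overnight fibronectin incubation. Compound: single dose, pinned. Read-out basis: inhibition from reduced deposited-fibronectin fluorescence.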
FGF22 binding = shifts melting point of recombinant human FGF22 | Q9HCT0 | recombinant FGF22 thermal shift, SYPRO orange fluorescence; percent of sucrose octasulfate shift, DMSO zero | activity (Tm shift, normalised), % at 9.99 µM | actives 1.5% (n = 340,000) | AID 651658;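 active means mean Tm shift, scaled 0 neutral to 100 positive control, at about 1.3% or above, every replicate too, limit read from the data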
Target sequence (Q9HCT0 whole entry, looked up): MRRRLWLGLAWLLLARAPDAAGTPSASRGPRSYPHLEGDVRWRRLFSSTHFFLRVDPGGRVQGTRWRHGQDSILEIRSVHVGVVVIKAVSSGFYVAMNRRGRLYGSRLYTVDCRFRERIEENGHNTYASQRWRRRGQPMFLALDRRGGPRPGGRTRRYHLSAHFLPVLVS
AlphaScreen ctr = counter-screen for ARNT/TACC3 inhibitors: AlphaScreen artifacts | shares compounds with ARNT-TACC3 inh | His-ARNT PASB-GST AlphaScreen artifact counter-screen, luminescence | AC50, µM (series often up to 68 µM), without a hit: top-dose activity change, negative = signal decrease | actives 50% (n = 1,200) | AID 651705;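 active means every separate test run was called active for a drop in luminescence, with AC50 within twice the top valid dose, actives reach about 71 µM in these data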
The depositor's hits bear a star; ? = inconclusive; . = not tested or not shown; ! = repeats disagree.

SMILES	ARNT-TACC3 inh	Xi reactivation	DENV2 CPE	SIRT5 inh	FN deposit inh	FGF22 binding	others
CC(C)NC(=O)N1C[C@@H]2C(c3ccc(Br)cc3)[C@H](C1)N2CC1CC1 (some centres undefined)	.	0	.	.	-5	.
NC(=O)c1cn(C2OC(CO)C(O)C2O)c2ncnc(N)c12 (centres undefined)	-5	1	?	-1	53*	0
C=CCN1CC[C@]23c4c5ccc(O)c4OC2C(O)C=CC3[C@H]1C5 (some centres undefined)	-2	.	131*	.	.	0
CCN1[C@@H]2c3ccc(-c4cccc(C(=O)N(C)C)c4)c(=O)n3C[C@H]1[C@H](CO)[C@H]2C(=O)OC	-1	0	-1	-3	.	0
N#CC1(c2ccccc2)CCN(Cc2ccc(O)c3ncccc23)CC1	.	.	.	.	.	.	AlphaScreen ctr=5.9µM*
CC1(O)CCC2C3CCC4=CC(=O)CCC4=C3C=CC21C (centres undefined)	-1	0	-8	.	1	43*
CN1CCN(c2ccc(S(C)(=O)=O)cc2[N+](=O)[O-])CC1	-2	0	-1	0	-4	0
CC(=O)Nc1ccc(OCCF)cc1	-6	0	0	8	6	43*
CC1CN(c2ccc([N+](=O)[O-])c3cccnc23)CC(C)N1 (centres undefined)	59*	.	.	.	.	.	AlphaScreen ctr=-4%
C=C1[C@@H](C)[C@H]2[C@H](Cc3ccccc3)NC(=O)[C@]23OC(=O)/C=C/[C@H](O)CCC[C@@H](C)C/C=C/[C@H]3[C@@H]1O	0	0	11	4	35*!	0
CC(=O)OC1CC2OC3C=C(C)CCC3(C)C1(C)C21CO1 (centres undefined)	.	.	-11	.	.	0
O=C(NCCN1CCC2(CC1)C(=O)NCN2c1ccccc1)c1ccccc1F	.	0	31*	.	14	0
O=C(Cc1ccccn1)N1CCCCN2[C@@H](CO)[C@@H](c3ccc(Br)cc3)[C@@H]2C1	-4	1	33*	0	.	1
Clc1cccc(CNCCc2c[nH]c3ccccc23)c1	52*	0	6	-9	-5	0	AlphaScreen ctr=-7%
Oc1cccc2cccnc12	.	.	-14	3	.	0
CC=Cc1ccc2n(c1=O)C[C@@H]1[C@@H](CO)[C@H](C(=O)OC)[C@H]2N1S(=O)(=O)c1cccc(C)c1 (mixture of isomers)	-2	0	-5	3	.	0
CCOC(=O)[C@]12Cc3c(cc(OC)c(OC)c3OC)[C@H]1N(C1CCCCC1)C(=O)c1ccccc12	.	1	6	20*	.	0
O=C1NC(=O)N(Cc2ccco2)C(=O)/C1=C/C=C/c1ccco1	-12	0	-3	15*	6	0
CCN(CCCl)c1cc(CN(C)C)cc(NC(=O)c2ccc(C(=O)Nc3cc(CN(C)C)cc(N(CC)CCCl)c3)cc2)c1	54*	0	7	-6	5	0	AlphaScreen ctr=4.3µM*
CCOc1ccc(NC(=O)c2c(O)[nH]c(=O)[nH]c2=O)cc1	0	0	10	1	-14	0
Oc1ccc(CN2CCC3CCCCC3C2)c2cccnc12 (centres undefined)	.	.	.	.	.	.	AlphaScreen ctr=3.3µM*
COC(=O)[C@@H]1[C@@H](CO)[C@@H]2Cn3c(ccc(-c4ccc(F)cc4)c3=O)[C@H]1N2Cc1ccccc1	-7	1	-6	-2	.	0
COC(=O)C1=C(c2cc3ccccc3s2)C[C@@H]2CC[C@H]1N2C(=O)NCc1ccccc1	6	0	117*	.	5	0
O=C(N/N=C/c1c(O)n(CCC2=CCCCC2)c(=O)[nH]c1=O)c1ccccc1	51*	0	7	-1	-9	0	AlphaScreen ctr=-16%
COc1cccc(-c2ccc([C@H]3[C@@H](CO)N4CCCCN(C(=O)Cc5ccncc5)C[C@H]34)cc2)c1	.	0	-1	2	-2	1
SMILES	ARNT-TACC3 inh	Xi reactivation	DENV2 CPE	SIRT5 inh	FN deposit inh	FGF22 binding	others
FC(F)(F)c1ccc(CNCCc2c[nH]c3ccccc23)cc1	-1	0	-6	1	0	0
Cc1cc([N+](=O)[O-])c(Cl)cc1NC(=O)C(C)C	-4	0	.	.	2	.
O=C(Cc1ccccn1)N1CCCCN2[C@H](C1)[C@H](c1ccc(-c3ccccc3)cc1)[C@@H]2CO	6	0	43*	-3	.	0
COC(=O)C1=C(c2cccc(OCc3ccccc3)c2)C[C@@H]2CC[C@H]1N2C(=O)NCc1ccc(Cl)cc1	-1	0	25*	-4	-3	0
CC(=O)O[C@H]1C[C@@H]2OC3C=C(C)CCC3(C)[C@@]1(C)[C@@]21CO1 (some centres undefined)	-2	0	106*	1	6	0
CN1C2CN(CC(F)(F)F)CC1C2c1ccc(Br)cc1 (centres undefined)	.	0	.	.	-19	.
COC(=O)[C@@H]1[C@@H](CO)[C@@H]2Cn3c(ccc(-c4ccccc4)c3=O)[C@H]1N2CC1CCOCC1	-7	1	-11	-2	.	0
COC(=O)[C@H]1[C@H](CO)[C@H]2Cn3c(ccc(-c4ccccc4)c3=O)[C@@H]1N2CC1CC1	5	0	2	-1	.	0
COC(=O)C1=C(c2ccccc2)C[C@@H]2CC[C@H]1N2C(=O)N1CCOCC1	.	0	38*	.	-12	0
NS(=O)(=O)OC(CCc1ccccc1)C(Cl)(Cl)Cl (centres undefined)	-5	0	.	-1	8	45*
CN1CCN(c2ccc(S(=O)(=O)C(F)(F)F)cc2[N+](=O)[O-])CC1	-3	0	-11	21*	-4	0
CNc1ccc2nc3ccccc3[n+](C)c2c1	68*	0	2	6	12	0
CN(C)C1C(=O)C(C(N)=O)=C(O)C2(O)C(=O)C3=C(O)c4c(O)cccc4C(C)(O)C3C(O)C12 (centres undefined)	35	0	-4	40*	0	0
O=C1NC(=O)N(c2ccc3c(c2)OCO3)C(=O)/C1=C/c1ccc(N2CCCC2)o1	-2	0	77*	5	-3	0
COCC(=O)N1[C@@H]2Cn3c(ccc(C4=CCCC4)c3=O)[C@H]1[C@@H](C(=O)OC)[C@@H]2CO	-5	0	?	-9	.	0
